According to article PMC4394037 (Journal of molecular biology, 2014):

Target: Bcl-xL (Homo sapiens, UniProt Q07817)
Assay type: binding
Conditions: global SORTCERY ranks re-indexed from 1 to 19 for the 19 chosen sequences
How it was run: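 Incubated with Myc-tagged Bcl-xL in 50 mM Tris, 100 mM NaCl, pH 8.0, 1 mg/ml BSA for 2 h at room temperature. Stained with anti-HA/anti-Myc, then APC/PE secondaries, at 4 °C. Sorted into 12 gates and deep-sequenced (Phred >0.95). Global ranking optimised by Monte Carlo, with bootstrap uncertainty.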

Sequence of Bcl-xL (Q07817 whole entry): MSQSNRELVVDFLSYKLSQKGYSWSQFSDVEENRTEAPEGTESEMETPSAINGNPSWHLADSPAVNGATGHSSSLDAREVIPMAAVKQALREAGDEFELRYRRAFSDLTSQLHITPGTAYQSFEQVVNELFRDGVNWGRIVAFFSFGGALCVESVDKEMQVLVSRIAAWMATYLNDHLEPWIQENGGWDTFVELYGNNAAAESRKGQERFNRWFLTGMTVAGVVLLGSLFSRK

IGAQFGRFADDF
reindexed ranking: 5

YAQEIGRNGDEF
reindexed ranking: 16

AGAQLHRFADDY
reindexed ranking: 12

VAQELRRIGDEV
reindexed ranking: 9

VGAQLRRIADDV
reindexed ranking: 1

AAQELRRYGDEY
reindexed ranking: 8

YAQELQRYGDET
reindexed ranking: 13

IGAQLRRMADDV
reindexed ranking: 7

VAQELRRYGDEY
reindexed ranking: 4

VGAQFHRFANDF
reindexed ranking: 17

YGAQLDRYAQDF
reindexed ranking: 10

FGAQLNRIAEDF
reindexed ranking: 6

FGAQLGRVASDF
reindexed ranking: 14
